Tests used:
Adenosine receptor A3 [1] = target: T1, Adenosine receptor A3 (Homo sapiens, UniProt P0DMS8); test: Displacement of [3H]PSB-11 from human adenosine receptor A3 expressed in CHO cell membranes incubated for 60 mins by radioligand competition assay; design: species or system Cell membrane
T1 sequence (P0DMS8 whole entry): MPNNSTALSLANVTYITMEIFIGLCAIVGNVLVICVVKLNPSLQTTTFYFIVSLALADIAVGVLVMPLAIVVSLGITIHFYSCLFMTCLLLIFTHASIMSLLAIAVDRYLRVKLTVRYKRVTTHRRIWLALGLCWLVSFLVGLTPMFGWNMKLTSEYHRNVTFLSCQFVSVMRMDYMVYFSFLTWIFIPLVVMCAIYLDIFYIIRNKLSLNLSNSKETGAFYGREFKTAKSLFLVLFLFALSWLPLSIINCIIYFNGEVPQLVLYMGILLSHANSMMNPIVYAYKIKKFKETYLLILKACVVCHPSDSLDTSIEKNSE

Adenosine receptor A1 [2] = target: T2, Adenosine receptor A1 (Rattus norvegicus, UniProt P25099); test: Displacement of [3H]CCPA from adenosine receptor A1 in rat brain cortex membranes incubated for 90 mins by radioligand competition assay; assay type: cell membranes, Cell membrane
T2 sequence (P25099 whole entry): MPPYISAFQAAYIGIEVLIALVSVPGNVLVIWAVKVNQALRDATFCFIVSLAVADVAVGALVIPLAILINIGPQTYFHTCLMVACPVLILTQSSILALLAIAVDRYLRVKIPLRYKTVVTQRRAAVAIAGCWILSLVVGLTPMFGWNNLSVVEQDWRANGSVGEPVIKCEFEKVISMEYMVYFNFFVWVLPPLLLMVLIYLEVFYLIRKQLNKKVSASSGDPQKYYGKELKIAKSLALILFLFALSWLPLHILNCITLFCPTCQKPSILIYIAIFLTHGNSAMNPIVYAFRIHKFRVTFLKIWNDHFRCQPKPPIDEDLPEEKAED

Adenosine receptor A2a [3] = target: T3, Adenosine receptor A2a (Homo sapiens, UniProt P29274); test: Displacement of [3H]MSX2 from human adenosine receptor A2A expressed in HEK293 cell membranes incubated for 30 mins by radioligand competition assay; design: species or system Cell membrane
[4] = target: T4, Adenosine receptor A1 (Rattus norvegicus) (UniProt P25099); test: Displacement of [3H]CCPA from adenosine receptor A1 in rat brain cortex membranes at 0.1 uM incubated for 90 mins by radioligand competition assay; details: Cell membrane
T4 sequence (whole entry): T2 sequence (P25099 whole entry)
Summary of the method: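 A1 competition binding with [3H]CCPA, 0.5 nM. Membranes: CHO cells expressing human A1, or rat brain cortex. Membranes preincubated 20 min with adenosine deaminase (2 U/mL per mg protein). Incubation 90 min at rt in 50 mM Tris-HCl pH 7.4 with 2.5% final DMSO. Nonspecific binding defined by 10 µM 2-chloroadenosine. GF/B filtration, scintillation counting.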

[5] = target: Adenosine receptor A2a (Rattus norvegicus) (UniProt P30543); test: Displacement of [3H]MSX2 from adenosine receptor A2A in rat brain striatum membranes at 0.1 uM incubated for 30 mins by radioligand competition assay relative to control; details: Cell membrane
Summary of the method: (§1)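 A2A binding, [3H]MSX-2 1.0 nM. Membranes: rat brain striatum, or HEK293 cells expressing human A2A. Adenosine deaminase preincubation 20 min, then 30 min at rt in 50 mM Tris-HCl pH 7.4 with 2.5% DMSO. Nonspecific binding defined by 50 µM NECA. GF/B filtration, scintillation counting. Single-concentration percent inhibition, ≥3 experiments in duplicate or triplicate.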

Adenosine receptor A2a [6] = target: Adenosine receptor A2a (Rattus norvegicus, UniProt P30543); test: Displacement of [3H]MSX2 from adenosine receptor A2A in rat brain striatum membranes incubated for 30 mins by radioligand competition assay; assay type: cell membranes, Cell membrane
Adenosine receptor A1 [7] = target: T5, Adenosine receptor A1 (Homo sapiens, UniProt P30542); test: Displacement of [3H]CCPA from human adenosine receptor A1 expressed in CHO cell membranes incubated for 90 mins by radioligand competition assay; design: species or system Cell membrane
T5 sequence (P30542 whole entry): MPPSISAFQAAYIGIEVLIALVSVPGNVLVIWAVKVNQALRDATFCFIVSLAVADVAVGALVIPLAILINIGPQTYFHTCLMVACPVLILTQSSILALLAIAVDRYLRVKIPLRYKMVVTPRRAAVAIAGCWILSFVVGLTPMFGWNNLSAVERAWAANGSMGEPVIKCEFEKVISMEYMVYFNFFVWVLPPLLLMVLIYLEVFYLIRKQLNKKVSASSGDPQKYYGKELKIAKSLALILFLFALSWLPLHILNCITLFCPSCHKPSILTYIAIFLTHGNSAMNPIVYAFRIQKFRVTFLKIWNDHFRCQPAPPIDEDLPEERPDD

Adenosine receptor A2b = target: T6, Adenosine receptor A2b (Homo sapiens, UniProt P29275); test: Displacement of [3H]PSB-603 from human adenosine receptor A2B expressed in CHO cell membranes incubated for 75 mins by radioligand competition assay; design: species or system Cell membrane
T6 sequence (P29275 whole entry): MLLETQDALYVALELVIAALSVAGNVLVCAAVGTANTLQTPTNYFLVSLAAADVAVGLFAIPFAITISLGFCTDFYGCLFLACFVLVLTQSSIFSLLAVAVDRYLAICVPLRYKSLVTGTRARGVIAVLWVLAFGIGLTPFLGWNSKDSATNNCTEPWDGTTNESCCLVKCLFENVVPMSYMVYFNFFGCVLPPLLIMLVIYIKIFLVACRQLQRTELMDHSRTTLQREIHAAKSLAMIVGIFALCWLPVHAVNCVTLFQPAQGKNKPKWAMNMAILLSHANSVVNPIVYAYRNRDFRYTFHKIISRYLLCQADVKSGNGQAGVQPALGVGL

Adenosine receptor A3 [8] = target: T7, Adenosine receptor A3 (Rattus norvegicus, UniProt P28647); test: Displacement of [3H]NECA from rat adenosine receptor A3 expressed in CHO cell membranes incubated for 60 mins by radioligand competition assay; design: species or system Cell membrane
T7 sequence (P28647 whole entry): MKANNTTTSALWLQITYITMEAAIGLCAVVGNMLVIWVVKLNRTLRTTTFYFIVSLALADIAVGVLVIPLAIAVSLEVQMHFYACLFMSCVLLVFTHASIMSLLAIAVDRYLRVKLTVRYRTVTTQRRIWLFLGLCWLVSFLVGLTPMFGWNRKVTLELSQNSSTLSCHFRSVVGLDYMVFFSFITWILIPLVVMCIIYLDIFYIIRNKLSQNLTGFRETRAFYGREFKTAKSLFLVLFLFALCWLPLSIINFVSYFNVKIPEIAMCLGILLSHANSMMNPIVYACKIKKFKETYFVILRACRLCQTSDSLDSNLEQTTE

[9] = target: T8, Adenosine receptor A2b (Homo sapiens) (UniProt P29275); test: Displacement of [3H]PSB-603 from human adenosine receptor A2B expressed in CHO cell membranes at 0.1 uM incubated for 75 mins by radioligand competition assay relative to control; details: Cell membrane
T8 sequence (whole entry): T6 sequence (P29275 whole entry)
Summary of the method: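 CHO membranes expressing human or rat A2B, [3H]PSB-603 0.3 nM. Nonspecific binding defined by 10 µM DPCPX. Preincubated 20 min with adenosine deaminase, then 75 min at rt in Tris-HCl pH 7.4 with 2.5% DMSO. Filters washed with ice-cold 50 mM Tris-HCl containing 0.1% BSA; scintillation counting.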

Adenosine receptor A2a [10] = target: T3, Adenosine receptor A2a; test: Displacement of [3H]MSX2 from human adenosine receptor A2A expressed in HEK293 cell membranes at 0.1 uM incubated for 30 mins by radioligand competition assay relative to control; details: Cell membrane; summary of the method: as §1
[11] = in the assay text read “at 1 uM” for “at 0.1 uM”

Adenosine receptor A2a (Rattus norvegicus, UniProt P30543), sequence (P30543 whole entry): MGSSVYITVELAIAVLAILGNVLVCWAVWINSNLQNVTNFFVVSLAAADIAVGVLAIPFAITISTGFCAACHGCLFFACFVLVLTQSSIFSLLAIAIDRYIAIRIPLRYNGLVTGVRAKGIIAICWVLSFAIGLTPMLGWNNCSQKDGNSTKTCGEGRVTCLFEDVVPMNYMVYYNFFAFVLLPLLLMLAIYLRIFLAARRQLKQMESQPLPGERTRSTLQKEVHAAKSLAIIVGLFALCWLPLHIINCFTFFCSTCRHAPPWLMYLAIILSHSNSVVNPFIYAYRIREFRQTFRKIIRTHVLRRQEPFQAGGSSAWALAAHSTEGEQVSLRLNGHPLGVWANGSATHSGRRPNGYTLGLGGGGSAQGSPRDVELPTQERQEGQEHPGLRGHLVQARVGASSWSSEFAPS
Adenosine receptor A2a (Rattus norvegicus), sequence (P30543 whole entry): as above
T3 sequence (P29274 whole entry): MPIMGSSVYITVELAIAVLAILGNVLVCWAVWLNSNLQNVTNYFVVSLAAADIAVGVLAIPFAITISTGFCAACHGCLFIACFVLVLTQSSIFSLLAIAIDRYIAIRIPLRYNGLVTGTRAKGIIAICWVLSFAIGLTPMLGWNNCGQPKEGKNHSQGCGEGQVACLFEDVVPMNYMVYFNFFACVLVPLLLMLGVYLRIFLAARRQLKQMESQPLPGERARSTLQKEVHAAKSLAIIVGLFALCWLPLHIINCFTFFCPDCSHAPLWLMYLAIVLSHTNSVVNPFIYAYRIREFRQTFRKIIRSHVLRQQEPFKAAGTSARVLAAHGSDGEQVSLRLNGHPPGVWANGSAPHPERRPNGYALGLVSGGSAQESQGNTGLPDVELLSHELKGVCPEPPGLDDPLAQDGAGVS

Row | Compound | Ki (Adenosine receptor A3 [1]) | Ki (Adenosine receptor A1 [2]) | Ki (Adenosine receptor A2a [3]) | inhibition ([4]; filed as antagonist) | inhibition [5] | Ki (Adenosine receptor A2a [6]) | Ki (Adenosine receptor A1 [7]) | Ki (Adenosine receptor A2b) | Ki (Adenosine receptor A3 [8]) | inhibition [9] | inhibition (Adenosine receptor A2a [10]; filed as antagonist, in the assay text read “1 uM” for “0.1 uM”) | inhibition [4] | inhibition (Adenosine receptor A2a [10]; [11])
1 | CC[C@@H]1CN2C(=O)N(C)c3nc(-c4cc(Cl)cc(Cl)c4Cl)[nH]c3C2=N1 |  | 805 nM | 2700 nM |  |  | 6040 nM | 1700 nM | 30000 nM |  |  |  |  | 
2 | COc1ccc(C(=O)Nc2nc(-c3ccccc3)c(C(=O)c3ccccc3)s2)cc1 | 25.4 nM | 1.47 nM | > 1000 nM |  | 32% | > 1000 nM | 36.7 nM | > 100 nM | > 1000 nM | 2% | 41% |  | 
3 | Cc1ccc(-n2c(-c3sc(NC(=O)c4ccccc4)nc3-c3ccccc3)nc3ccccc3c2=O)cc1 | 9.05 nM | > 1000 nM | > 1000 nM | 23% | 17% | > 1000 nM | > 1000 nM | > 100 nM | 806 nM |  |  |  | 
4 | CCCCn1c(=O)c2[nH]c(C34CC5CC(CC3C5)C4)nc2n(CCCO)c1=O | 2300 nM | 0.124 nM |  |  |  | 552 nM |  | 187 nM | 6500 nM |  |  |  | 
5 | Cn1c(=O)c2[nH]cnc2n(C)c1=O [THEOPHYLLINE] |  |  |  |  |  |  |  |  | > 100000 nM |  |  |  | 
6 | CC[C@@H]1CN2C(=O)N(C)c3nc(-c4ccccc4)[nH]c3C2=N1 |  |  | 108 nM |  |  |  |  | 3700 nM | > 10000 nM |  |  |  | 

Next, values leading:

Row | Ki (Adenosine receptor A3 [1]) | Ki (Adenosine receptor A1 [2]) | Ki (Adenosine receptor A2a [3]) | inhibition ([4]; filed as antagonist) | inhibition [5] | Ki (Adenosine receptor A2a [6]) | Ki (Adenosine receptor A1 [7]) | Ki (Adenosine receptor A2b) | Ki (Adenosine receptor A3 [8]) | inhibition [9] | inhibition (Adenosine receptor A2a [10]; filed as antagonist, in the assay text read “1 uM” for “0.1 uM”) | inhibition [4] | inhibition (Adenosine receptor A2a [10]; [11]) | Compound
7 | 111 nM | > 1000 nM | > 1000 nM | 1% | 3% | > 1000 nM | > 1000 nM | > 100 nM |  |  |  |  |  | O=C(Nc1nc(-c2ccccc2)c(-c2nc3ccccc3c(=O)n2-c2ccccc2)s1)c1ccccc1
8 | 6.45 nM | > 1000 nM | > 1000 nM |  |  | > 1000 nM | > 1000 nM | > 100 nM | 973 nM | 30% |  | 25% | 11% | COc1ccc(-n2c(-c3sc(NC(=O)c4ccco4)nc3-c3ccccc3)nc3ccccc3c2=O)cc1
9 | 129 nM | > 1000 nM | > 1000 nM |  | 33% | > 1000 nM | > 1000 nM | > 100 nM |  | 1% |  | 26% | 5% | O=C(Nc1nc(-c2ccccc2)c(-c2nc3ccccc3c(=O)n2-c2ccccc2)s1)c1ccco1
10 | 174 nM | > 1000 nM | > 1000 nM | 11% | 1% | > 1000 nM | > 1000 nM | > 100 nM |  |  |  |  | 20% | COc1ccc(C(=O)Nc2nc(-c3ccccc3)c(-c3nc4ccccc4c(=O)n3-c3ccccc3)s2)cc1
